Assay results taken from ChEMBL document CHEMBL2151019, “Potent and selective inhibitors of PI3Kδ: obtaining isoform selectivity from the affinity pocket and tryptophan shelf” (Bioorg Med Chem Lett, 2012).
pIC50: −log10 of the molar value. Each block holds one compound with its values, some of them ahead of it.

Assays:
[1] = Selectivity ratio of IC50 for PI3Kalpha to IC50 for PI3Kdelta
How it was run: (§1)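 Ratios of biochemical IC50 values, each against the PI3Kδ IC50. Both IC50s come from the fluorescence polarization assay monitoring PIP2-to-PIP3 conversion by each Class I isoform.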

[2] = target: T1, Phosphatidylinositol 4,5-bisphosphate 3-kinase catalytic subunit delta isoform (Homo sapiens, UniProt O00329); test: Inhibition of PI3Kdelta-mediated AKT phosphorylation in B cells in presence of human serum; type: cell-based
T1 sequence (O00329 whole entry): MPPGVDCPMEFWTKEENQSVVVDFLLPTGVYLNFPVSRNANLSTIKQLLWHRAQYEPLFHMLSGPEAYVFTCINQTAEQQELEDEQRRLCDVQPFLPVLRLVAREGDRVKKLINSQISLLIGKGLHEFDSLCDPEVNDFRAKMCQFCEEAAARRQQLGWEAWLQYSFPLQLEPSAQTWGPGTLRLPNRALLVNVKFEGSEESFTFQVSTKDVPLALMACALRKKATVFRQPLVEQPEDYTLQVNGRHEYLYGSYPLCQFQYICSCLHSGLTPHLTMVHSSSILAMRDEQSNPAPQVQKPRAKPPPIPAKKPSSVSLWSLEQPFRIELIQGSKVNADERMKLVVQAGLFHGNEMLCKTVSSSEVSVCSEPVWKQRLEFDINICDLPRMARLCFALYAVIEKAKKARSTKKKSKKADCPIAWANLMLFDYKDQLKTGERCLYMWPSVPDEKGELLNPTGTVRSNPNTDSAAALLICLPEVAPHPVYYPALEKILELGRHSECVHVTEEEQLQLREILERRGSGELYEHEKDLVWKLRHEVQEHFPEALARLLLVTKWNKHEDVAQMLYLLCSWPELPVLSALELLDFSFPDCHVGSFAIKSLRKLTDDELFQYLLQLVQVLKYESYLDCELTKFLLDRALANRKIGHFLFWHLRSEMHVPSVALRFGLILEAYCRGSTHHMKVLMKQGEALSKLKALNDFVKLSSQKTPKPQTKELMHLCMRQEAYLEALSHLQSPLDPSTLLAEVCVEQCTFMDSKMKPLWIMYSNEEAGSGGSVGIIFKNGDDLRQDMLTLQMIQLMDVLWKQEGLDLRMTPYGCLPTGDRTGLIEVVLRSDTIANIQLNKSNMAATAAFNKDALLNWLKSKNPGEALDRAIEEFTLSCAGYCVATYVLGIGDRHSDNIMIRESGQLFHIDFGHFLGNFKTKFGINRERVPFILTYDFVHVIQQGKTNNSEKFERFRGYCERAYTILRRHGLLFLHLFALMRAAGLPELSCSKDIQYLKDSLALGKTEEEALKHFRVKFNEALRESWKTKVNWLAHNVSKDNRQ
How it was run: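 Cellular assay in the PI3Kδ-dependent B-cell cancer line Ri-1. Downstream pAKT measured with human serum added (serum-shifted); IC50 determined.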

[3] = Selectivity ratio of IC50 for PI3Kgamma to IC50 for PI3Kdelta; how it was run: as §1
[4] = target: T1, Phosphatidylinositol 4,5-bisphosphate 3-kinase catalytic subunit delta isoform; test: Inhibition of PI3K p110delta using PIP2 as substrate assessed as PIP3 formation by fluorescence polarization assay
How it was run: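 Biochemical fluorescence polarization assay following conversion of PIP2 to PIP3 by PI3Kδ; IC50 determined.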

[5] = Selectivity ratio of IC50 for PI3Kbeta to IC50 for PI3Kdelta; how it was run: as §1
[6] = AUC in BALB/c mouse at 40 mg/kg, po; type: ADME, organism-based; parameters: dose 40 mg/kg, route oral; conditions: plasma
How it was run: (§2)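 Female Balb/c mice received the compound orally as a suspension in 0.5% methylcellulose/0.2% Tween-80 (MCT). Plasma concentration–time profiles were used to derive Cmax, AUC and terminal half-life.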

[7] = Half life in BALB/c mouse at 40 mg/kg, po; type: ADME, organism-based; parameters: dose 40 mg/kg, route oral; conditions: in vivo; how it was run: as §2
[8] = AUC in Sprague-Dawley rat at 5 mg/kg, po; type: ADME, organism-based; parameters: dose 5 mg/kg, route oral; conditions: plasma
How it was run: (§3)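 Oral dosing in male Sprague–Dawley rats used an MCT suspension (0.5% methylcellulose/0.2% Tween-80). Cmax, AUC and terminal half-life were taken from plasma concentration–time curves.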

[9] = Oral bioavailability in CD1 mouse at 5 mg/kg; type: ADME, organism-based; conditions: in vivo
How it was run: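 Female CD-1 mice received an IV dose of 1 mg/kg in 5% DMSO/5% Cremophor and an oral dose of 5 mg/kg as an MCT suspension (0.5% methylcellulose/0.2% Tween-80). Plasma exposure was compared between the two routes.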

[10] = Cmax in Sprague-Dawley rat at 10 mg/kg, po; type: ADME, organism-based; parameters: dose 10 mg/kg, route oral; conditions: in vivo; how it was run: as §3
[11] = Clearance in CD1 mouse at 1 mg/kg, iv; type: ADME, organism-based; parameters: dose 1 mg/kg, route intravenous; conditions: in vivo
[12] = AUC in Sprague-Dawley rat at 30 mg/kg, po; type: ADME, organism-based; parameters: dose 30 mg/kg, route oral; conditions: plasma; how it was run: as §3
[13] = Clearance in Sprague-Dawley rat at 1 mg/kg, iv; type: ADME, organism-based; parameters: dose 1 mg/kg, route intravenous; conditions: in vivo
How it was run: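 Male Sprague–Dawley rats received 1 mg/kg intravenously in 5% DMSO/5% Cremophor. In vivo clearance was derived from plasma concentrations over time.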

[14] = Volume of distribution at steady state in CD1 mouse at 1 mg/kg, iv; type: ADME, organism-based; parameters: dose 1 mg/kg, route intravenous; conditions: in vivo, read-out: Vdss
How it was run: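 Single IV dose of 1 mg/kg in 5% DMSO/5% Cremophor to female CD-1 mice. Pharmacokinetic parameters were taken from plasma concentrations over time.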

[15] = Volume of distribution at steady state in Sprague-Dawley rat at 1 mg/kg, iv; type: ADME, organism-based; parameters: dose 1 mg/kg, route intravenous; conditions: in vivo, read-out: Vdss
How it was run: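 Male Sprague–Dawley rats were given 1 mg/kg IV in 5% DMSO/5% Cremophor. Pharmacokinetic parameters were taken from plasma concentrations over time.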

[16] = Oral bioavailability in Sprague-Dawley rat at 5 mg/kg; type: ADME, organism-based; conditions: in vivo
How it was run: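 Male Sprague–Dawley rats received an IV dose of 1 mg/kg in 5% DMSO/5% Cremophor and an oral dose of 5 mg/kg as an MCT suspension (0.5% methylcellulose/0.2% Tween-80). Plasma exposure was compared between the two routes.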

[17] = Cmax in CD1 mouse at 5 mg/kg, po; type: ADME, organism-based; parameters: dose 5 mg/kg, route oral; conditions: in vivo
How it was run: (§4)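 Female CD-1 mice were given a 5 mg/kg oral dose as an MCT suspension (0.5% methylcellulose/0.2% Tween-80). Cmax, AUC and half-life came from the plasma concentration–time profiles.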

[18] = Half life in Sprague-Dawley rat at 10 mg/kg, po; type: ADME, organism-based; parameters: dose 10 mg/kg, route oral; conditions: in vivo; how it was run: as §3
[19] = Half life in Sprague-Dawley rat at 30 mg/kg, po; type: ADME, organism-based; parameters: dose 30 mg/kg, route oral; conditions: in vivo; how it was run: as §3
[20] = Half life in Sprague-Dawley rat at 5 mg/kg, po; type: ADME, organism-based; parameters: dose 5 mg/kg, route oral; conditions: in vivo; how it was run: as §3
[21] = Cmax in BALB/c mouse at 40 mg/kg, po; type: ADME, organism-based; parameters: dose 40 mg/kg, route oral; conditions: in vivo; how it was run: as §2
[22] = AUC in Sprague-Dawley rat at 10 mg/kg, po; type: ADME, organism-based; parameters: dose 10 mg/kg, route oral; conditions: plasma; how it was run: as §3
[23] = Half life in BALB/c mouse at 20 mg/kg, po; type: ADME, organism-based; parameters: dose 20 mg/kg, route oral; conditions: in vivo; how it was run: as §2
[24] = AUC in CD1 mouse at 5 mg/kg, po; type: ADME, organism-based; parameters: dose 5 mg/kg, route oral; conditions: plasma; how it was run: as §4
[25] = Cmax in Sprague-Dawley rat at 5 mg/kg, po; type: ADME, organism-based; parameters: dose 5 mg/kg, route oral; conditions: in vivo; how it was run: as §3
[26] = AUC in BALB/c mouse at 20 mg/kg, po; type: ADME, organism-based; parameters: dose 20 mg/kg, route oral; conditions: plasma; how it was run: as §2
[27] = Cmax in BALB/c mouse at 20 mg/kg, po; type: ADME, organism-based; parameters: dose 20 mg/kg, route oral; conditions: in vivo; how it was run: as §2
[28] = Cmax in Sprague-Dawley rat at 30 mg/kg, po; type: ADME, organism-based; parameters: dose 30 mg/kg, route oral; conditions: in vivo; how it was run: as §3
[29] = Half life in CD1 mouse at 5 mg/kg, po; type: ADME, organism-based; parameters: dose 5 mg/kg, route oral; conditions: in vivo; how it was run: as §4

Compound: CC(C)(O)C1CCN(Cc2ccc3nc(-c4cnc(N)nc4)nc(N4CCOCC4)c3n2)CC1
Ratio IC50 [1]: 5.4
pIC50 [2]: 6.84
Ratio IC50 [3]: 43
pIC50 [4]: 8.59
Ratio IC50 [5]: 73

Compound: OCc1ccc2nc(-c3c(F)ccc4[nH]ccc34)nc(N3CCOCC3)c2n1
Ratio IC50 [1]: 14
pIC50 [2]: 6.84
Ratio IC50 [3]: 38
pIC50 [4]: 7.57
Ratio IC50 [5]: 3.7

Compound: CC(C)(O)C1CCN(Cc2nc3nc(-c4c(F)ccc5[nH]ccc45)nc(N4CCOCC4)c3[nH]2)CC1
pIC50 [4]: 8.72

Compound: CC(C)(O)C1CCN(Cc2ccc3nc(-c4cccc5[nH]ncc45)nc(N4CCOCC4)c3n2)CC1
Ratio IC50 [1]: 22
pIC50 [2]: 6.32
Ratio IC50 [3]: 260
Ratio IC50 [5]: 78

Compound: Fc1ccc2[nH]ccc2c1-c1nc(N2CCOCC2)c2nc(CN3CCOCC3)ccc2n1
Ratio IC50 [1]: 58
pIC50 [2]: 7.17
Ratio IC50 [3]: 120
pIC50 [4]: 7.92
Ratio IC50 [5]: 13

Other lines, results leading:

Ratio IC50 [1]: 220
Ratio IC50 [3]: 1400
pIC50 [4]: 9.22
Ratio IC50 [5]: 200
Compound: CC(C)(O)C1CCN(Cc2nc3c(N4CCOCC4)nc(-c4c(F)ccc5[nH]ccc45)nc3s2)CC1

Ratio IC50 [1]: 330
Ratio IC50 [3]: 1500
Ratio IC50 [5]: 140
Compound: CC(C)(O)C1CCN(Cc2nc3c(N4CCOCC4)nc(-c4c(F)ccc5[nH]ccc45)nc3[nH]2)CC1

Ratio IC50 [1]: 370
pIC50 [2]: 7.26
Ratio IC50 [3]: 610
Ratio IC50 [5]: 210
Compound: CC(C)(O)C1CCN(Cc2ccc3nc(-c4cccc5[nH]ccc45)nc(N4CCOCC4)c3n2)CC1

Ratio IC50 [1]: 170
Ratio IC50 [3]: 910
pIC50 [4]: 8.40
Ratio IC50 [5]: 110
Compound: CC(C)(O)C1CCN(Cc2cc3nc(-c4c(F)ccc5[nH]ccc45)nc(N4CCOCC4)c3s2)CC1

AUC [6]: 63 µM·h
half-life [7]: 5 h
AUC [8]: 2.6 µM·h
bioavailability [9]: 80%
Cmax [10]: 1200 nM
clearance [11]: 53 mL/min/kg
AUC [12]: 46 µM·h
clearance [13]: 59 mL/min/kg
Vd [14]: 4.9 L/kg
Vd [15]: 8.8 L/kg
bioavailability [16]: 90%
Cmax [17]: 900 nM
half-life [18]: 3.8 h
half-life [19]: 4.8 h
half-life [20]: 2.6 h
Cmax [21]: 14000 nM
AUC [22]: 11 µM·h
half-life [23]: 2.9 h
AUC [24]: 2.5 µM·h
Cmax [25]: 500 nM
AUC [26]: 13 µM·h
Cmax [27]: 3900 nM
Cmax [28]: 4700 nM
half-life [29]: 2.6 h
Compound: CC(C)(O)C1CCN(Cc2ccc3nc(-c4c(F)ccc5[nH]ccc45)nc(N4CCOCC4)c3n2)CC1
